Activity calls are given as the source filed them. The rule behind the calls is not given here.
Experiments:
PC-3 [1] = assay: Induction of morphological changes in human PC3 cells assessed as increase in cell rounding at 5 umol/L after 48 hrs by inverted microscopic method; type: functional, cell-based
In short: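 PC3 cells were kept in DMEM with 10% FBS, penicillin and streptomycin at 37 °C under 5% CO2, and were passaged at least 3 times after thawing. Cells were seeded at 4 × 10^3 to 8 × 10^3 cells/well and left to adhere for 24 h. They were then exposed to 5 µmol/L compound for 48 h. Morphology was viewed by inverted microscope against DMSO-treated controls.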

PC-3 [2] = assay: Induction of apoptosis in human PC3 cells assessed as necrotic cells at 5 umol/L after 48 hrs by annexin V-FITC/propidium iodide staining based flow cytometry (reference value: 4.6%); type: functional
K562 [3] = assay: Cell cycle arrest in human K562 cells assessed as decrease in G1 phase accumulation at 5 umol/L after 48 hrs by propidium iodide staining based flow cytometry; type: functional
In short: (§1)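 Cells grown in DMEM with 10% FBS and penicillin/streptomycin at 37 °C, 5% CO2, and passaged at least 3 times after thawing. Treated 48 h at 5 µmol/L, DMSO-treated controls. Harvested by trypsin, PBS-washed, fixed in ice-cold ethanol, blocked 1 h at 4 °C in 5% BSA/PBS, RNase 1 µg/mL 30 min at 37 °C, PI 20 µg/mL final. Phase percentages read from PI histograms. Mean ± SD, three independent experiments.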

HEL [4] = assay: Induction of apoptosis in HEL cells assessed as early apoptotic cells at 5 umol/L after 48 hrs by annexin V-FITC/propidium iodide staining based flow cytometry (reference value: 2.6 to 4.2%); type: functional, Homo sapiens
MDA-MB-231 [5] = assay: Induction of apoptosis in human MDA-MB-231 cells assessed as viable cells at 5 umol/L after 48 hrs by annexin V-FITC/propidium iodide staining based flow cytometry (reference value: 91.3%); type: functional; settings: MDA-MB-231, 48 h, read-out: Activity
K562 [6] = assay: Induction of apoptosis in human K562 cells assessed as viable cells at 5 umol/L after 48 hrs by annexin V-FITC/propidium iodide staining based flow cytometry (reference value: 92.6%); type: functional; settings: K562, 48 h, read-out: Activity
PC-3 [7] = assay: Potency index, ratio of compound effect to (E)-2-Hydroxy-4,4-dimethoxy-3,5-diprenylchalcone effect for growth inhibition of human PC3 cells; type: functional
MDA-MB-231 [8] = assay: Induction of apoptosis in human MDA-MB-231 cells assessed as necrotic cells at 5 umol/L after 48 hrs by annexin V-FITC/propidium iodide staining based flow cytometry (reference value: 3.4%); type: functional
MDA-MB-231 [9] = assay: Induction of morphological changes in human MDA-MB-231 cells assessed as increase in intracellular space at 5 umol/L after 48 hrs by inverted microscopic method; type: functional, cell-based
In short: (§2)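 Cells cultured in DMEM/10% FBS at 37 °C, 5% CO2. Exposed 48 h to 5 µmol/L compound alongside DMSO controls. Morphology (cell number, rounding, spacing, apoptotic bodies, spindle shape) observed under an inverted microscope with CCD camera.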

PC-3 [10] = assay: Cytotoxicity against human PC3 cells after 48 hrs by MTT assay; type: functional, cell-based
In short: (§3)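 Cells kept in DMEM/10% FBS at 37 °C, 5% CO2, seeded at 4×10^3–8×10^3 cells/well and left 24 h to adhere. Exposed 48 h to a range of concentrations. MTT (5 mg/mL solution) added for 4 h at 37 °C, formazan dissolved in DMSO, absorbance read at 490 nm. IC50 derived from concentration–inhibition relation. Doxorubicin as positive control.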

K562 [11] = assay: Induction of morphological changes in human K562 cells assessed as increase in cell rounding at 5 umol/L after 48 hrs by inverted microscopic method; type: functional, cell-based; in short: as §2
HEL [12] = assay: Induction of apoptosis in HEL cells assessed as viable cells at 5 umol/L after 48 hrs by annexin V-FITC/propidium iodide staining based flow cytometry (reference value: 93.1 to 94%); type: functional; settings: Homo sapiens, read-out: Activity
HEL [13] = assay: Cell cycle arrest in HEL cells assessed as increase in G1 phase accumulation at 5 umol/L after 48 hrs by propidium iodide staining based flow cytometry; type: functional; settings: Homo sapiens; in short: as §1
HEL [14] = assay: Induction of morphological changes in HEL cells assessed as formation of apoptotic bodies at 5 umol/L after 48 hrs by inverted fluorescence microscopic analysis; type: functional, cell-based; settings: Homo sapiens; in short: as §2
PC-3 [15] = assay: Induction of apoptosis in human PC3 cells assessed as early apoptotic cells at 5 umol/L after 48 hrs by annexin V-FITC/propidium iodide staining based flow cytometry (reference value: 4%); type: functional
MDA-MB-231 [16] = assay: Induction of morphological changes in human MDA-MB-231 cells assessed as increase in cell rounding at 5 umol/L after 48 hrs by inverted microscopic method; type: functional, cell-based; in short: as §2
PC-3 [17] = assay: Cell cycle arrest in human PC3 cells assessed as increase in G1 phase accumulation at 5 umol/L after 48 hrs by propidium iodide staining based flow cytometric method; type: functional; in short: as §1
MDA-MB-231 [18] = assay: Growth inhibition of human MDA-MB-231 cells at 5 umol/L after 48 hrs by MTT assay relative to control; type: functional; settings: MDA-MB-231, 48 h, read-out: GI
In short: (§4)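 Cells kept in DMEM/10% FBS at 37 °C, 5% CO2, seeded at 4×10^3–8×10^3 cells/well, 24 h attachment, then 48 h with compound at 5 µmol/L. MTT (5 mg/mL solution) added for 4 h at 37 °C, formazan taken up in DMSO, A490 read. Percent inhibition as mean ± SD of three independent experiments. Doxorubicin as positive control.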

PC-3 [19] = assay: Growth inhibition of human PC3 cells at 5 umol/L after 48 hrs by MTT assay relative to control; type: functional; settings: PC-3, 48 h, read-out: GI; in short: as §4
MDA-MB-231 [20] = assay: Induction of apoptosis in human MDA-MB-231 cells assessed as spindle like formation at 5 umol/L after 48 hrs by inverted microscopic method; type: functional, cell-based; in short: as §2
K562 [21] = assay: Cytotoxicity against human K562 cells after 48 hrs by MTT assay; type: functional, cell-based; in short: as §3
PC-3 [22] = assay: Induction of apoptosis in human PC3 cells assessed as late apoptotic cells at 5 umol/L after 48 hrs by annexin V-FITC/propidium iodide staining based flow cytometry (reference value: 4.7%); type: functional
K562 [23] = assay: Induction of apoptosis in human K562 cells assessed as necrotic cells at 5 umol/L after 48 hrs by annexin V-FITC/propidium iodide staining based flow cytometry (reference value: 1.2%); type: functional
PC-3 [24] = assay: Induction of apoptosis in human PC3 cells assessed as spindle like formation at 5 umol/L after 48 hrs by inverted microscopic method; type: functional, cell-based; in short: as §2
HEL [25] = assay: Induction of morphological changes in HEL cells assessed as reduction in cell number at 5 umol/L after 48 hrs by inverted fluorescence microscopic analysis; type: functional, cell-based; settings: Homo sapiens; in short: as §2
PC-3 [26] = assay: Cell cycle arrest in human PC3 cells assessed as decrease in S phase accumulation at 5 umol/L after 48 hrs by propidium iodide staining based flow cytometric method; type: functional; in short: as §1
MDA-MB-231 [27] = assay: Induction of apoptosis in human MDA-MB-231 cells assessed as late apoptotic cells at 5 umol/L after 48 hrs by annexin V-FITC/propidium iodide staining based flow cytometry (reference value: 2.2%); type: functional
MDA-MB-231 [28] = assay: Induction of apoptosis in human MDA-MB-231 cells assessed as early apoptotic cells at 5 umol/L after 48 hrs by annexin V-FITC/propidium iodide staining based flow cytometry (reference value: 3%); type: functional

Structure (SMILES): COc1c(CC=C(C)C)cc(C(=O)/C=C/c2cccnc2)c(O)c1CC=C(C)C
- Activity (PC-3 [1]): Active
- Activity (PC-3 [2]): 10.6%
- Activity (K562 [3]): Active
- Activity (HEL [4]): 5.6%
- viability at 5 µM (MDA-MB-231 [5]): 35.2%
- viability at 5 µM (K562 [6]): 64%
- Ratio (PC-3 [7]): 3 - 4
- Activity (MDA-MB-231 [8]): 14.1%
- Activity (MDA-MB-231 [9]): Active
- Activity (PC-3 [10]): Dose-dependent effect
- IC50 (PC-3 [10]; PC-3, 48 h): 2.92 µM
- Activity (K562 [11]): Active
- viability at 5 µM (HEL [12]): 82.4%
- Activity (HEL [13]): Active
- Activity (HEL [14]): inactive
- Activity (PC-3 [15]): 1.8%
- Activity (MDA-MB-231 [16]): Active
- Activity (PC-3 [17]): Active
- inhibition of growth at 5 µM (MDA-MB-231 [18]): 83.4%
- inhibition of growth at 5 µM (PC-3 [19]): 90.4%
- Activity (MDA-MB-231 [20]): Active
- Activity (K562 [21]): Dose-dependent effect
- IC50 (K562 [21]; K562, 48 h): 2.64 µM
- Activity (PC-3 [22]): 42.7%
- Activity (K562 [23]): 11.3%
- Activity (PC-3 [24]): Active
- Activity (HEL [25]): Active
- Activity (PC-3 [26]): Active
- Activity (MDA-MB-231 [27]): 36.8%
- Activity (MDA-MB-231 [28]): 13.8%

— ChEMBL document CHEMBL4052614, “Novel 3',5'-diprenylated chalcones inhibited the proliferation of cancer cells in vitro by inducing cell apoptosis and arresting cell cycle phase” (Eur J Med Chem, 2017)
